Assay outcomes as filed in PubChem BioAssay.
An excerpt weighted towards active compounds, which were near 2% of everything screened.
NSD2 inh = NSD2 (human) methyltransferase inhibition. O96028. NSD2 peptide methylation, AlphaScreen, 120 min. inhibition, % at 12.5 µM. 0.54% of 310,000 active. AID 743445; in the data active means inhibition above about 50%
SR-BI uptake up = enhances SR-BI lipid uptake from DiI-HDL. 0.096% of 320,000 active. activation, % at 12.5 µM. CHO ldlA[mSR-BI] cells, DiI-HDL uptake fluorescence, 3 h; 100 = double the neutral-control signal. AID 504775;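 active means mean replicate activation of at least 60% and every replicate at or above 60%; inconclusive means mean or all-replicate condition met, but not both; inactive means mean below 60% and not all replicates reaching 60%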;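 further: 0% = median plate neutral-control signal and 100% = twice that signal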
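Test system: SR-BI-overexpressing, LDLR-lacking CHO cells; Medium: Ham's F12 with 0.5% BSA, HEPES 25 mM, pH 7.4; Schedule: 3 h, 37 °C; Technique: bottom-read fluorescence, 550/595 nm.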
ARNT TACC3 PPI = disruptors of human ARNT/TACC3 interaction. Q9Y6A5. AlphaScreen His-ARNT PAS-B/GST-TACC3 binding, luminescence; TACC3 fragment carries E629A point mutation. inhibition, % at 9.99 µM. 0.66% of 390,000 active. AID 623870;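 active means mean inhibition of replicates at least 50% and at least half of replicates each reaching 50%; inconclusive means half or more replicates reach 50% but mean below 50%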;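 further: 0% = complete ARNT plus TACC3 wells and 100% = ARNT alone without TACC3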
HGIII-sPLA2 inh = Blocks human group III sPLA2 activity; Q9NZ20; QFRET BODIPY PC-A2 liposome hydrolysis, fluorescence; inhibition, % at 12.2 µM; 0.56% of 370,000 active; AID 743126;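 active means inhibition above mean plus 3 SD of compounds lying within the high and low control bounds, cut at about 19% in these data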;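 further: 0% = median of test compound wells and 100% = no enzyme DMSO wells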
SR-BI HDL uptake = blocks mouse SR-BI lipid uptake from DiI-HDL. 0.96% of 320,000 active. Q61009. ldlA[mSR-BI] CHO cells, DiI-HDL uptake fluorescence, 3 h. inhibition, % at 12.5 µM;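 active means mean replicate inhibition of at least 70% and a set share of replicates each scoring 70 or more; inconclusive means meets just one of the two criteria; inactive means fails both criteria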;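 further: 0% = median of neutral control wells and 100% = median of positive control wells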
Target sequence (Q61009 whole entry, looked up): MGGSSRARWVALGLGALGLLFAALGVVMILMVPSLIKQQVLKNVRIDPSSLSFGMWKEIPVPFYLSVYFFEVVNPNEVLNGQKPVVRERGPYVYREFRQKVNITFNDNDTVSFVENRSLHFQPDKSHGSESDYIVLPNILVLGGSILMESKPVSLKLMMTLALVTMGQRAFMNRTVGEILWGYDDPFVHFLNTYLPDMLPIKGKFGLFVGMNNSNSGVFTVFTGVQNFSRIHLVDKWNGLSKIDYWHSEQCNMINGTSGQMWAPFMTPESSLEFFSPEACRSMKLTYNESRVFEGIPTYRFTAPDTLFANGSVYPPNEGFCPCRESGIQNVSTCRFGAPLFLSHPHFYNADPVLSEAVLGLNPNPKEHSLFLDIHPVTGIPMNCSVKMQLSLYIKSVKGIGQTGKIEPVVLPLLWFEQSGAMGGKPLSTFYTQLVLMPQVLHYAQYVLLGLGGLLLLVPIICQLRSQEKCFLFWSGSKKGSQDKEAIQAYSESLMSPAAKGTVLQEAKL
XiGFP reactiv = reactivates the inactive X chromosome in mouse fibroblasts. XiGFP mouse fibroblasts, % GFP-positive cells imaging, 3 d; cells co-treated with 5-aza-dC sensitizer; scaled so ellipticine positive control = 100%. activation, % at 7.58 µM. 0.055% of 360,000 active. AID 743238;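 active means mean normalized replicate activation at least 10% and every replicate at or above 10%; inconclusive means only one of the two criteria met; inactive means mean below 10% and not all replicates reach 10%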;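 further: 0% = median of on-plate neutral control wells and 100% = ellipticine 6 µM median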
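Material: SV40-immortalized XiGFP fibroblast cells, line 68-5-11 | Buffer or medium: DMEM containing 5-aza-dC | Dosing: One concentration, pinned | Times: 3 d treatment, 15 min room-temperature fixation | Controls: Ellipticine 6 µM positive control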
hGIII sPLA2 conf = human GIII-sPLA2 inhibition, confirmation | shares compounds with HGIII-sPLA2 inh | recombinant hGIII-sPLA2, BODIPY PC-A2 QFRET fluorescence | inhibition, % at 12.2 µM | 34% of 2,000 active | AID 743280;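 active means mean inhibition across triplicates above the hit cutoff set in the earlier primary screen, cut at about 19% in these data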;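 further: 0% = enzyme with DMSO and 100% = DMSO wells lacking enzyme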
BODIPY interf = 535nm fluorescence interference, HGIII-sPLA2 counter-screen | shares compounds with HGIII-sPLA2 inh | BODIPY FL product fluorescence interference, QFRET | inhibition, % at 12.2 µM | 8.5% of 2,000 active;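 active means average inhibition above the solvent-only control mean plus 3 SD, cut at about 6% in these data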;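 further: 0% = DMSO with substrate plus product and 100% = DMSO with substrate alone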
BODIPY interf DR = 535nm optical interference dose response, HGIII-sPLA2 counter-screen; AID 743455; shares compounds with HGIII-sPLA2 inh; 240 tested, under 10 active; BODIPY FL product fluorescence interference, cell-free; IC50, µM;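 active means IC50 at or below 10 µM; inactive means IC50 above 10 µM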
Active calls of the source: *; u = inconclusive; x = not tested or not shown.

SMILES | NSD2 inh | SR-BI uptake up | ARNT TACC3 PPI | HGIII-sPLA2 inh | SR-BI HDL uptake | XiGFP reactiv | hGIII sPLA2 conf | BODIPY interf | others
O=C(NNC(=S)Nc1ccc(Cl)cc1Cl)c1ccc(N2CCOCC2)c([N+](=O)[O-])c1 | 38.1 | -10.8 | 16.1 | 24.1* | 10.8 | 0.2 | 28.4* | 12.4*
C[C@H](CO)N1C[C@H](C)[C@H](CN(C)S(=O)(=O)c2ccc(F)cc2)Oc2ccc(NS(C)(=O)=O)cc2C1=O | x | x | -1.7 | x | x | -0.1 | x | x
CN(C)N=Nc1nc[nH]c1C(N)=O | x | 5.2 | 2.1 | -2.8 | -5.2 | 0.1 | x | x
C[C@H](CO)N1C[C@H](C)[C@H](CN(C)C(=O)c2cccnc2)Oc2cc(-c3cccc(C#N)c3)ccc2S1(=O)=O | x | x | -4.6 | x | x | -1.0 | x | x
Cc1nn(-c2ccccc2)cc1/C=N/NS(=O)(=O)c1ccccc1 | 0.3 | 14.2 | x | -9.6 | -14.2 | 0.3 | x | x
CCOc1ccc(CCN2CN(C3CCCCC3)CNC2=S)cc1OCC | 1.4 | -0.3 | 38.8 | 18.3 | 0.3 | 0.0 | x | x
Cc1ccc(NC(=S)N/N=C2/CCCCc3ccccc32)cc1 | 5.0 | -25.4 | 0.1 | 23.9* | 25.4 | -0.1 | 31.2* | -3.4 | BODIPY interf DR=>122
CN=c1scc(C)n1/N=C/c1ccc(O)c(O)c1O | 25.1 | -9.7 | 33.3 | 8.5 | 9.7 | x | x | x
Cc1cccc2c1N(CCOc1ccc(C(C)(C)C)cc1)C(=O)C2=O | -1.0 | 1.5 | -18.1 | 8.2 | -1.5 | x | x | x
Cc1ccc(NC(=O)c2ccc(CN3CC(=O)N4CCCCC4C3=O)cc2)c(C)c1 (configuration not stated) | x | -33.6 | -9.9 | 5.1 | 33.6 | -0.1 | x | x
O=C(/C=C/c1ccccc1)NC(=S)NNC(=O)c1cnccn1 | 41.4 | -5.6 | 60.1* | 24.5* | 5.6 | 0.0 | 33.9* | -0.8 | BODIPY interf DR=>122
O=C(NNC(=S)NC(=O)c1ccccc1[N+](=O)[O-])c1ccccc1 | -0.6 | x | 7.9 | 19.5* | x | x | 23.9* | -2.6
CCCC(=O)Nc1c(-c2ccccc2)c(=O)c(C)nn1-c1ccccc1 | -1.8 | 9.0 | -22.0 | 20.1* | -9.0 | 0.0 | -2.6 | -6.6
NC(Cc1ccc(F)cc1)c1csc(Nc2cc(NCc3ccco3)ncn2)n1 (configuration not stated) | 0.6 | x | x | 7.2 | x | 0.2 | x | x
O=C(CNS(=O)(=O)c1ccccc1)Nc1ccc(C(F)(F)F)cc1 | -11.2 | 8.1 | -6.8 | -33.9 | -8.1 | x | x | x
Cc1ccc2nc(NNC(=O)c3ccc4c(c3)OCCO4)sc2c1 | x | 23.0 | -2.4 | 25.0* | -23.0 | 0.3 | 31.7* | -0.4 | BODIPY interf DR=>122
COc1cc([N+](=O)[O-])c(OC)cc1SCc1n[nH]c(=S)n1-c1ccc(F)cc1 | 5.7 | -5.7 | -13.6 | 22.2* | 5.7 | 0.0 | 35.8* | 5.6
COCCCn1cc(CN2CC=CS2(=O)=O)nn1 | x | x | x | 21.1* | x | x | -0.4 | -5.8
COCCCNCCCCSc1ccc(Cl)cc1 | 6.1 | 15.1 | -4.1 | 21.6* | -15.1 | x | -7.9 | -26.7
COc1ccccc1Cn1[nH]nnc1=S | 101.2* | 2.3 | -8.9 | 22.3* | -2.3 | 0.0 | 13.3 | -2.0
O=C1c2ccccc2CN1CCSC(=S)N1CCOCC1 | 29.0 | 38.4 | -1.1 | 20.6* | -38.4 | 0.0 | 6.4 | -10.2
CN1CCc2ccccc2CC1=O | 23.3 | 19.1 | -1.5 | 20.4* | -19.1 | x | -1.0 | -5.4
Cc1ccc(S(=O)(=O)/N=C2/NC(=O)/C(=C/c3cccnc3)S2)cc1 | 4.4 | 12.5 | 15.2 | -16.6 | -12.5 | x | x | x
COc1ccc(C2C(C(=O)N3CCCCC3C)CC(=O)N2c2ccc(OC)cc2)cc1 (configuration not stated) | 7.6 | x | x | 6.2 | x | x | x | x
O=C(N/N=C/c1coc2ccccc2c1=O)c1cc(Br)ccc1O | 4.3 | -6.0 | 3.9 | 21.8* | 6.0 | 0.0 | 13.4 | 0.8
SMILES | NSD2 inh | SR-BI uptake up | ARNT TACC3 PPI | HGIII-sPLA2 inh | SR-BI HDL uptake | XiGFP reactiv | hGIII sPLA2 conf | BODIPY interf | others
O=C1/C(=C/c2ccccn2)SC(=S)N1Nc1ncc(C(F)(F)F)cc1Cl | 2.7 | -12.9 | 16.6 | 20.6* | 12.9 | 0.0 | 31.5* | -0.6 | BODIPY interf DR=>122
COc1ccccc1NC(=S)NNC(=O)c1nn(C)cc1Cl | 0.9 | -0.7 | 56.8* | 30.8* | 0.7 | x | 38.4* | 2.6 | BODIPY interf DR=>122
O=C(NC(=S)N1CCCCCC1)c1cccc([N+](=O)[O-])c1 | 4.6 | 22.3 | x | 20.3* | -22.3 | -0.1 | 15.0 | -2.8
COc1ccc(-n2cnc3sc4c(c3c2=O)CCCC4)cc1 | 2.0 | -37.0 | x | -0.6 | 37.0 | 0.1 | x | x
CCCCOc1ccc(-c2nnc(N)s2)cc1 | -0.3 | 15.6 | -2.9 | -9.9 | -15.6 | 0.2 | x | x
COc1ccc(NCC(=O)Nc2ccc(Br)cc2F)c(OC)c1 | 5.3 | x | 8.8 | 22.1* | x | x | 22.8* | 4.0
CO[C@@H]1CN(C)C(=O)c2ccc(NS(C)(=O)=O)cc2OC[C@@H](C)N(C(=O)CC2CC2)C[C@H]1C | x | x | -6.2 | x | x | 0.4 | x | x
CCCn1c(-c2ccc(F)cc2)cnc1SCC(=O)O | 0.1 | 4.2 | 2.3 | 3.6 | -4.2 | x | x | x
C[C@@H]1CN([C@H](C)CO)C(=O)c2cc(C#Cc3ccccn3)cnc2O[C@@H]1CN(C)Cc1cccnc1 | x | x | -4.5 | x | x | -0.6 | x | x
N#C[C@@H]1[C@@H](c2ccccc2-c2ccccc2)[C@H](CO)N1C(=O)Cc1cccnc1 | x | x | x | x | x | 0.2 | x | x
CCn1cc(CNC(=O)c2c(-c3c(Cl)cccc3Cl)noc2C)c(C)n1 | -4.7 | 17.0 | -7.9 | 20.6* | -17.0 | 0.3 | 0.5 | -1.2
CC(=O)c1cc(CN2C(=O)CCC2=O)cs1 | 2.7 | 23.9 | -6.6 | 20.3* | -23.9 | x | -4.1 | 0.4
Cc1nn(-c2ccccc2)c2c1C(c1ccc(O)c(O)c1)N1C(=N2)C(Nc2ccccc2)=Nc2ccccc21 (configuration not stated) | -0.1 | -17.1 | 2.8 | -16.6 | 17.1 | x | x | x
C[C@H](CO)N1C[C@H](C)[C@@H](CN(C)C(=O)Nc2ccccc2)Oc2c(NC(=O)CCC(F)(F)F)cccc2C1=O | x | x | x | x | x | 0.1 | x | x
COc1ccccc1S(=O)(=O)Nc1ccc2c(c1)OC[C@H](C)NC[C@@H](C)[C@H](OC)CN(C)C2=O | x | x | -4.7 | x | x | 0.1 | x | x
CC(C)NC(=O)N(C)C[C@@H]1Oc2ncc(-c3ccc(C(=O)N(C)C)cc3)cc2C(=O)N([C@@H](C)CO)C[C@H]1C | x | x | -13.6 | x | x | 0.1 | x | x
